From ChEMBL document CHEMBL3758132, “Dissecting structure-activity-relationships of crebinostat: Brain penetrant HDAC inhibitors for neuroepigenetic regulation” (Bioorg Med Chem Lett, 2016)
pEC50, pIC50: −log10 of the molar value. One block for each molecule: values may come before it. The source made the active and inactive calls. The calls are words filed in the database; no cut-off is given here.

Key:
Mus musculus [1] = species: Mus musculus; assay: Inhibition of HDAC in mouse forebrain primary neurons assessed as acetylation of histone H3K9 at 1 to 10 uM after 24 hrs by immunofluorescence assay
Procedure, shortened: (§1)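 Mouse forebrain primary neuronal cultures (DIV13–14) treated 24 h at 1 and 10 μM, n=3. Cells fixed and immunostained for H3K9ac or H4K12ac; nuclear fluorescence intensity quantified by imaging. […] Mean ± SEM; unpaired t-test.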

Histone deacetylase 1 = Histone deacetylase 1 (Homo sapiens, UniProt Q13547); assay: Inhibition of human recombinant HDAC1 using acetyllysine tripeptide coupled with 7-amino-4-methylcoumarin as substrate by fluorescence assay
Histone deacetylase 2 = Histone deacetylase 2 (Homo sapiens, UniProt Q92769); assay: Inhibition of human recombinant HDAC2 using acetyllysine tripeptide coupled with 7-amino-4-methylcoumarin as substrate by fluorescence assay
Histone deacetylase 3 = Histone deacetylase 3 (Homo sapiens, UniProt O15379); assay: Inhibition of human recombinant HDAC3 using acetyllysine tripeptide coupled with 7-amino-4-methylcoumarin as substrate by fluorescence assay
Mus musculus [2] = species: Mus musculus; assay: Inhibition of HDAC in mouse forebrain primary neurons assessed as acetylation of histone H4K12 at 1 to 10 uM after 24 hrs by immunofluorescence assay; procedure, shortened: as §1
[3] = Inhibition of HDAC in mouse forebrain primary neurons assessed as acetylation of histone H3K9 after 24 hrs by immunofluorescence assay
[4] = Cmax in C57BL/6 mouse brain at 25 mg/kg, ip after 0.5 hrs by LC/MS/MS analysis; type: ADME, organism-based; set-up: dose 25 mg/kg, route intraperitoneal
Procedure, shortened: (§2)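 Mice dosed intraperitoneally at 25 mg/kg. Brains and peripheral blood were collected at each point of a 6-point time course, three mice per time point. Compound concentration was measured in processed brain and blood samples. PK parameters were derived from the concentration-time profiles.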

[5] = molecular target: T1, Protein deacetylase HDAC6 (Homo sapiens, UniProt Q9UBN7); assay: Inhibition of human recombinant HDAC6 using acetyllysine tripeptide coupled with 7-amino-4-methylcoumarin as substrate by fluorescence assay
T1 sequence (Q9UBN7 whole entry): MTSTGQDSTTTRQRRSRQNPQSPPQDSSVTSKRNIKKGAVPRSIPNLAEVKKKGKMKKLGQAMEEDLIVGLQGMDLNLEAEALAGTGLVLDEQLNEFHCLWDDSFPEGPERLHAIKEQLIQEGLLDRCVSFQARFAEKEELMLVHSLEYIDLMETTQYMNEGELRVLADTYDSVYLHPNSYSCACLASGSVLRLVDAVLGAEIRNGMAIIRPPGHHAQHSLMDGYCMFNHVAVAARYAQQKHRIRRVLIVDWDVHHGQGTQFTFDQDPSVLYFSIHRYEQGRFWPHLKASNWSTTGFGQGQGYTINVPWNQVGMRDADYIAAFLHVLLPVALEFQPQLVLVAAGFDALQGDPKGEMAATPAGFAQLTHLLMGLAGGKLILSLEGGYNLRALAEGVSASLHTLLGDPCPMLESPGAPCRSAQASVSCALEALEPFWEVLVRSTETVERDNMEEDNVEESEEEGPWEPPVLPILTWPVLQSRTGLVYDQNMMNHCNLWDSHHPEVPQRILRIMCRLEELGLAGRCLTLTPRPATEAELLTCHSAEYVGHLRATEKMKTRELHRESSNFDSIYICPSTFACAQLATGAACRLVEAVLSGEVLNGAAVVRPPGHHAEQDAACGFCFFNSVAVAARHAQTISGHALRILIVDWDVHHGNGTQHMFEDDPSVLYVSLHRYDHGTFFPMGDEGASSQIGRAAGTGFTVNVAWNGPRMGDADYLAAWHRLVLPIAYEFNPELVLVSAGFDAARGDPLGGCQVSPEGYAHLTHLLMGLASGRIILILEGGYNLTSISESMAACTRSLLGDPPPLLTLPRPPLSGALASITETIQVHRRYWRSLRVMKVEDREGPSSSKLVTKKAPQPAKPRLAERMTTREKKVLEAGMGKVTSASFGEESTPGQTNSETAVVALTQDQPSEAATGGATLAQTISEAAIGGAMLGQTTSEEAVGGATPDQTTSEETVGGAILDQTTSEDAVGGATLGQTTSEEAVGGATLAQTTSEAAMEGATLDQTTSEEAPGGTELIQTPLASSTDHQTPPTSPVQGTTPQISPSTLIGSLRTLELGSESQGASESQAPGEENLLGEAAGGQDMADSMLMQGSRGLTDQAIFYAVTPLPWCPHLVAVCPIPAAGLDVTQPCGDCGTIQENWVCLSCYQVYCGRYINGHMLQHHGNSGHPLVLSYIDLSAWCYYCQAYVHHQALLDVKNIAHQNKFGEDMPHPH

[6] = molecular target: Histone deacetylase 5 (Homo sapiens) (UniProt Q9UQL6); assay: Inhibition of human recombinant HDAC5 using acetyllysine tripeptide coupled with 7-amino-4-methylcoumarin as substrate by fluorescence assay
[7] = Cmax in C57BL/6 mouse brain at 25 mg/kg, ip after 1 hr by LC/MS/MS analysis; type: ADME, organism-based; set-up: dose 25 mg/kg, route intraperitoneal; procedure, shortened: as §2
[8] = Cmax in C57BL/6 mouse brain at 25 mg/kg, ip after 2 hrs by LC/MS/MS analysis; type: ADME, organism-based; set-up: dose 25 mg/kg, route intraperitoneal; procedure, shortened: as §2
[9] = Cmax in C57BL/6 mouse brain at 25 mg/kg, ip after 6 hrs by LC/MS/MS analysis; type: ADME, organism-based; set-up: dose 25 mg/kg, route intraperitoneal; procedure, shortened: as §2
[10] = Cmax in C57BL/6 mouse brain at 25 mg/kg, ip after 24 hrs by LC/MS/MS analysis; type: ADME, organism-based; set-up: dose 25 mg/kg, route intraperitoneal; procedure, shortened: as §2
[11] = Cmax in C57BL/6 mouse plasma at 25 mg/kg, ip after 1 hr by LC/MS/MS analysis; type: ADME, organism-based; set-up: dose 25 mg/kg, route intraperitoneal; procedure, shortened: as §2
[12] = Cmax in C57BL/6 mouse plasma at 25 mg/kg, ip after 0.5 hrs by LC/MS/MS analysis; type: ADME, organism-based; set-up: dose 25 mg/kg, route intraperitoneal; procedure, shortened: as §2
[13] = Cmax in C57BL/6 mouse plasma at 25 mg/kg, ip after 2 hrs by LC/MS/MS analysis; type: ADME, organism-based; set-up: dose 25 mg/kg, route intraperitoneal; procedure, shortened: as §2
[14] = Cmax in C57BL/6 mouse plasma at 25 mg/kg, ip after 6 hrs by LC/MS/MS analysis; type: ADME, organism-based; set-up: dose 25 mg/kg, route intraperitoneal; procedure, shortened: as §2
[15] = Cmax in C57BL/6 mouse plasma at 25 mg/kg, ip after 12 hrs by LC/MS/MS analysis; type: ADME, organism-based; set-up: dose 25 mg/kg, route intraperitoneal; procedure, shortened: as §2
[16] = Cmax in C57BL/6 mouse plasma at 25 mg/kg, ip after 24 hrs by LC/MS/MS analysis; type: ADME, organism-based; set-up: dose 25 mg/kg, route intraperitoneal; procedure, shortened: as §2
[17] = Tmax in C57BL/6 mouse plasma at 25 mg/kg, ip after 0.5 to 24 hrs by LC/MS/MS analysis; type: ADME, organism-based; procedure, shortened: as §2
[18] = AUClast in C57BL/6 mouse plasma at 25 mg/kg, ip after 0.5 to 24 hrs by LC/MS/MS analysis; type: ADME, organism-based; procedure, shortened: as §2
[19] = AUCinfinity in C57BL/6 mouse plasma at 25 mg/kg, ip after 0.5 to 24 hrs by LC/MS/MS analysis; type: ADME, organism-based; set-up: dose 25 mg/kg, route intraperitoneal, time infinity; procedure, shortened: as §2
Mus musculus [20] = assay: Half life in C57BL/6 mouse plasma at 25 mg/kg, ip after 0.5 to 24 hrs by LC/MS/MS analysis; type: ADME, organism-based; conditions: in vivo; procedure, shortened: as §2
[21] = Apparent clearance in C57BL/6 mouse plasma at 25 mg/kg, ip after 0.5 to 24 hrs by LC/MS/MS analysis; type: ADME, organism-based; procedure, shortened: as §2
[22] = Mean Residence time up to the last quantifiable time-point in C57BL/6 mouse plasma at 25 mg/kg, ip after 0.5 to 24 hrs by LC/MS/MS analysis; type: ADME, organism-based; procedure, shortened: as §2
[23] = Tmax in C57BL/6 mouse brain at 25 mg/kg, ip after 0.5 to 24 hrs by LC/MS/MS analysis; type: ADME, organism-based; procedure, shortened: as §2
[24] = AUClast in C57BL/6 mouse brain at 25 mg/kg, ip after 0.5 to 24 hrs by LC/MS/MS analysis; type: ADME, organism-based; procedure, shortened: as §2
[25] = Ratio of drug level in brain to plasma in C57BL/6 mouse at 25 mg/kg, ip after 0.5 to 2 hrs by LC/MS/MS analysis; type: ADME, organism-based; conditions: brain and plasma, read-out: BPR
Procedure, shortened: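 Intraperitoneal dose of 25 mg/kg in mice, three animals per time point. Compound levels in processed brain and in peripheral blood were measured at matched times. Individual brain-to-plasma concentration ratios were calculated for the 0.5 to 2 h time points.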

Histone deacetylase 1, sequence (Q13547 whole entry): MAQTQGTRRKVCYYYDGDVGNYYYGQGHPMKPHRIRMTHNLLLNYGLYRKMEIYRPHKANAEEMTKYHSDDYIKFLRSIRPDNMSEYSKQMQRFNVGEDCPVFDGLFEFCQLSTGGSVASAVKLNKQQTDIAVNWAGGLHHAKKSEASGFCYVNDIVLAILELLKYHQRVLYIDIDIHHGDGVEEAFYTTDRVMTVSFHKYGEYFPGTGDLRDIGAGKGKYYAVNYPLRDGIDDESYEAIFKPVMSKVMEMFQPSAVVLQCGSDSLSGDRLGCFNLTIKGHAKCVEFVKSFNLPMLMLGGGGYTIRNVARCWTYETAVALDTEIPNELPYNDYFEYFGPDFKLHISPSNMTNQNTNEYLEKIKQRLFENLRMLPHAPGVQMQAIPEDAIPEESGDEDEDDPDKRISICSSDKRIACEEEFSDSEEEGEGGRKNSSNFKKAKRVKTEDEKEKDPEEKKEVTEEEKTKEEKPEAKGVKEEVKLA
Histone deacetylase 3, sequence (O15379 whole entry): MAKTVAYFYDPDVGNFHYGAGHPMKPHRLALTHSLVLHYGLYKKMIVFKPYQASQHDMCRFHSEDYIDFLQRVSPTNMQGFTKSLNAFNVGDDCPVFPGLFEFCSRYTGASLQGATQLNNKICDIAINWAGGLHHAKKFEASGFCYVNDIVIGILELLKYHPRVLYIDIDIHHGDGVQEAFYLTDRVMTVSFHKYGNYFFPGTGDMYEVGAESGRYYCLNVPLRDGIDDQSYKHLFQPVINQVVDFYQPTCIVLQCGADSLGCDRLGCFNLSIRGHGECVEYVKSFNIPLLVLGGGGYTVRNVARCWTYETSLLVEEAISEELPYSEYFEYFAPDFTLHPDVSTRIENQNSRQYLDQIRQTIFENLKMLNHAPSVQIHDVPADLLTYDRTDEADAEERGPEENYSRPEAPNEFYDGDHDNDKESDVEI
Histone deacetylase 2, sequence (Q92769 whole entry): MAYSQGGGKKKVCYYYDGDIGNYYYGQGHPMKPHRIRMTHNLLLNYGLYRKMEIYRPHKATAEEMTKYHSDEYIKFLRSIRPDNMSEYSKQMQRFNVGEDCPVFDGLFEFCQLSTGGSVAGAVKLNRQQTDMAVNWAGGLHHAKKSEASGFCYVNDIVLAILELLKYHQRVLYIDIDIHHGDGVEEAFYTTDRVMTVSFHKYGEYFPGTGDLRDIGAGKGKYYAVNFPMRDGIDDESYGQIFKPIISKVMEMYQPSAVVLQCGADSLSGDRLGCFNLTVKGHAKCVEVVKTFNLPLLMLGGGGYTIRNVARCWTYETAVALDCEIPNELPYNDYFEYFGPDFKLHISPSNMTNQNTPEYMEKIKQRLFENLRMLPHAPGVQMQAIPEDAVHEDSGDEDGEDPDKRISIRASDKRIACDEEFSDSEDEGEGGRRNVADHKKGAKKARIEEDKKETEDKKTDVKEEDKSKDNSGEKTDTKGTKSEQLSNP
Histone deacetylase 5 (Homo sapiens), sequence (Q9UQL6 whole entry): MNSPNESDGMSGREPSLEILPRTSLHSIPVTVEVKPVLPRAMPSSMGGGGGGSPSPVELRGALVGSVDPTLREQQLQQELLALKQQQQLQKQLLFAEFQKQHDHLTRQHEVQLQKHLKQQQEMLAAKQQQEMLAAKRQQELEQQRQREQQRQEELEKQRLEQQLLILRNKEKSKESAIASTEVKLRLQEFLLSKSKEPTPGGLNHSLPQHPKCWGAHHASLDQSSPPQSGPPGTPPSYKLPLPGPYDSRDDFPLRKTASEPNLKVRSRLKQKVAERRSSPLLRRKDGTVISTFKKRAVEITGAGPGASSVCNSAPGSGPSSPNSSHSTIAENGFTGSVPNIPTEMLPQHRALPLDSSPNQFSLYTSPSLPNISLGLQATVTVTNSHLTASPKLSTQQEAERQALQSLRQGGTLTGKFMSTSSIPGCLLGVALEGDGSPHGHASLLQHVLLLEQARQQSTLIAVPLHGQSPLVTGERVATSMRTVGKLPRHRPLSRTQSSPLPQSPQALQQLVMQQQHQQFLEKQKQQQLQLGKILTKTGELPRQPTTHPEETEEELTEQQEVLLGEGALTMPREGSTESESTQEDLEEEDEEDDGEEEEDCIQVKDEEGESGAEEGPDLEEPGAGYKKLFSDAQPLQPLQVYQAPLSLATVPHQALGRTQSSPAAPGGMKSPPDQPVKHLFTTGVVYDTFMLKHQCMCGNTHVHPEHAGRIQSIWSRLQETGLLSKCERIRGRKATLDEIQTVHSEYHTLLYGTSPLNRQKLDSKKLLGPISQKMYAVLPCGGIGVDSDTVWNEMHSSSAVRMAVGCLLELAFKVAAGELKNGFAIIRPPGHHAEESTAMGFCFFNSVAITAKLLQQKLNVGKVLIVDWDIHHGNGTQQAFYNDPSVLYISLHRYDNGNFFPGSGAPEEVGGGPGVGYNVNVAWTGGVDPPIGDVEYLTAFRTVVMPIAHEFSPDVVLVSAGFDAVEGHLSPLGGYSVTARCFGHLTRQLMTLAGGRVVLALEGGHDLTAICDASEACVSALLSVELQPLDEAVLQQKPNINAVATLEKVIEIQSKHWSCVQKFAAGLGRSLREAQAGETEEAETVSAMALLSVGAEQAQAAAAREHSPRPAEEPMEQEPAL

inhibition (Mus musculus [1]): Active
pIC50 (Histone deacetylase 1): 7.72
pIC50 (Histone deacetylase 2): 7.48
pIC50 (Histone deacetylase 3): 7.21
inhibition (Mus musculus [2]): Active
Structure (SMILES): O=C(CCCCC(=O)N/N=C/c1ccc(-c2ccccc2)cc1)NO

inhibition (Mus musculus [1]): Active
pIC50 (Histone deacetylase 1): 9.15
pIC50 (Histone deacetylase 2): 9.00
pIC50 (Histone deacetylase 3): 8.70
inhibition (Mus musculus [2]): Active
Structure (SMILES): O=C(CCCCCCC(=O)N/N=C/c1ccc(-c2ccccc2)cc1)NO

pIC50 (Histone deacetylase 1): 8.64
pIC50 (Histone deacetylase 2): 8.16
pIC50 (Histone deacetylase 3): 8.85
Structure (SMILES): O=C(CCCCCC(=O)N/N=C/c1ccc(-c2ccccn2)cc1)NO

pIC50 (Histone deacetylase 1): 8.49
pIC50 (Histone deacetylase 2): 7.68
pIC50 (Histone deacetylase 3): 8.62
Structure (SMILES): O=C(CCCCCC(=O)N/N=C/c1ccc(-c2cncnc2)cc1)NO

pIC50 (Histone deacetylase 1): 8.68
pIC50 (Histone deacetylase 2): 8.20
pIC50 (Histone deacetylase 3): 8.80
Structure (SMILES): O=C(CCCCCC(=O)N/N=C/c1ccc(-c2cccs2)cc1)NO

Cmax [7]: 79.1 nM
pIC50 (Histone deacetylase 1): 8.96
pIC50 (Histone deacetylase 2): 7.97
pIC50 (Histone deacetylase 3): 9.10
pEC50 [3]: 6.85
Cmax [4]: 75.7 nM
Cmax [8]: 45.2 nM
Cmax [9]: 13.5 nM
Cmax [10]: 9.73 nM
Cmax [11]: 1900 nM
Cmax [12]: 1670 nM
Cmax [13]: 1220 nM
Cmax [14]: 14.9 nM
Cmax [15]: 6.45 nM
Cmax [16]: 3.72 nM
Tmax [17]: 1 h
AUC(0-t) [18]: 5.41 µM·h
AUC(0-inf) [19]: 5.42 µM·h
t1/2 (Mus musculus [20]): 1.28 h
CL/F [21]: 217 mL/min/kg
MRT [22]: 1.6 h
Tmax [23]: 1 h
AUC(0-t) [24]: 0.12 µM·h
Kp [25]: 0.03
pIC50 [5]: 9.30
inhibition [6]: inactive
Structure (SMILES): O=C(CCCCCC(=O)N/N=C/c1ccc(-c2cccnc2)cc1)NO

The next lines start with the molecule.

Structure (SMILES): COc1cc(O)cc(OC)c1/C=N/NC(=O)CCCCCC(=O)NO
pIC50 (Histone deacetylase 1): 7.50
pIC50 (Histone deacetylase 2): 6.97
pIC50 (Histone deacetylase 3): 7.59

Structure (SMILES): O=C(CCCCCC(=O)N/N=C/c1ccc(-c2ccccc2)cc1)NO
pIC50 (Histone deacetylase 1): 8.85
pIC50 (Histone deacetylase 2): 8.68
pIC50 (Histone deacetylase 3): 8.47
pEC50 [3]: 6.68
Cmax [4]: 60 nM
pIC50 [5]: 9.22
inhibition [6]: inactive

Structure (SMILES): O=C(CCCCCC(=O)N/N=C/c1ccc(-c2ccncc2)cc1)NO
pIC50 (Histone deacetylase 1): 8.51
pIC50 (Histone deacetylase 2): 7.85
pIC50 (Histone deacetylase 3): 8.74

Structure (SMILES): COc1ccc(Br)c(/C=N/NC(=O)CCCCCC(=O)NO)c1
pIC50 (Histone deacetylase 1): 9.22
pIC50 (Histone deacetylase 2): 8.30
pIC50 (Histone deacetylase 3): 8.92

Structure (SMILES): Cc1ccccc1-c1ccc(/C=N/NC(=O)CCCCCC(=O)NO)cc1
pIC50 (Histone deacetylase 1): 8.10
pIC50 (Histone deacetylase 2): 7.73
pIC50 (Histone deacetylase 3): 8.27
